# Assay outcomes from PubChem BioAssay.
# mABHD4 FP – inhibits mouse alpha/beta hydrolase domain 4 | Q8VD66 | purified mABHD4, FP-Rh probe fluorescence polarization | inhibition, % at 8.92 µM | actives 0.54% (n = 370,000) | AID 720543;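 active = inhibition exceeding the mean over every tested compound plus 3 SD, cut at about 30% in these data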;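 note: 0% = plate median of compound wells and 100% = S159A mutant with DMSO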
# Target sequence (Q8VD66 whole entry, looked up, the tested form may be a part): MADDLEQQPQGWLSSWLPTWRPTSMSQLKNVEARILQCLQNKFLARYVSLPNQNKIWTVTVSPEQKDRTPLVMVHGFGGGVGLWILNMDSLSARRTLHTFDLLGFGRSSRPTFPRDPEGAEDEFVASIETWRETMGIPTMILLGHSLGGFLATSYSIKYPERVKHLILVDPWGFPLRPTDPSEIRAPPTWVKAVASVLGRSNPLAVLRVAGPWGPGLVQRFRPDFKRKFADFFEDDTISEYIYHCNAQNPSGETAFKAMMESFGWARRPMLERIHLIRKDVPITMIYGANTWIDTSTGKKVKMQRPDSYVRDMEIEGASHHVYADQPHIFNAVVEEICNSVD
#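 Test system: mABHD4 protein; Read-out basis: % inhibition; Incubation: 45 min + 60 min at 25 °C; Repeats: single replicate; Technique: fluorescence polarization with parallel and perpendicular emission, 525/598 nm; Compound: 8.92 µM, single dose; Benchmarks: full inhibition S159A mutant plus DMSO, zero as sample-well median.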
# PAD4 inh – blocks human protein arginine deiminase 4 | actives 0.41% (n = 330,000) | Q9UM07 | recombinant PAD4, RCA probe fluorescence polarization | AID 485272 | inhibition, % at 6.36 µM;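 active = percent inhibition above a cutoff equal to the mean of all tested compounds plus 3 SD, cut at about 15% in these data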;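 note: 0% = PAD4 with RCA probe and DMSO and 100% = probe without PAD4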
# TDP2 absorb – TDP2 (human) inhibition, absorbance primary screen | O95551 | recombinant TDP2, T5PNP hydrolysis, p-nitrophenol absorbance 415 nm | AID 720702 | actives 0.34% (n = 370,000) | inhibition, % at 12.8 µM;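 active = inhibition above the mean of all tested compounds plus 3 SD, set per campaign, cut at about 25% in these data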;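 note: 0% = DMSO with enzyme and 100% = buffer with substrate but no TDP2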
# Target sequence (O95551 whole entry, looked up): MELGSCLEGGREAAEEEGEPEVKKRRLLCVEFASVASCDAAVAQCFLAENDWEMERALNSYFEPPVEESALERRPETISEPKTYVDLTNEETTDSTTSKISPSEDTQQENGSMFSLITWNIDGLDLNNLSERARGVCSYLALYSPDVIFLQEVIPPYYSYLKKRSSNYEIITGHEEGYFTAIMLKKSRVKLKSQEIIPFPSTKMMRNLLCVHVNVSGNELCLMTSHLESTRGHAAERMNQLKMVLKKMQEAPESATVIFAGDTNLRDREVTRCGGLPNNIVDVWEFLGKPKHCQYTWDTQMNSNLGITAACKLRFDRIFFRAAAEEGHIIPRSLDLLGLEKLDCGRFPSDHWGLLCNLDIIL
#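 System – recombinant human TDP2 · Amount – 120 nM TDP2 per well · Buffer or medium – Mg2+-containing Tris-HCl buffer, pH 7.5 · Reagent – T5PNP substrate, 5 mM · Dosing – 12.8 µM single point, 1% DMSO · Incubation – 2 h at 37 °C · Measured by – epi absorbance · Read-out basis – percent inhibition · Benchmarks – high control without enzyme, low control DMSO plus TDP2 · Repeats – singlicate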
# TCR CD3 inh – blocks the human TCR-CD3 interaction | actives 0.37% (n = 360,000) | TAMRA-labeled TCR probe fluorescence, biochemical | AID 651800 | inhibition, % at 9.4 µM;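 note: recombinant mutant TCR 2C K166C tagged with TAMRA read by polarization; 0% = receptor in buffer alone and 100% = receptor with positive control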
# HTRA1 inhibitor – HTRA1 (human) protease inhibition | Q92743 | recombinant HTRA1, FP-rhodamine activity-based probe, fluorescence polarization | inhibition, % at 5.96 µM | actives 0.5% (n = 340,000) | AID 504803; in the data active = inhibition above about 36%;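 note: 0% = enzyme with DMSO and 100% = wells lacking enzyme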
# SIAE primary – inhibitors of human sialic acid acetylesterase SIAE. SIAE FP-Rh probe binding, fluorescence polarization. actives 0.69% (n = 370,000). AID 1053197. inhibition, % at 9.66 µM. Q9HAT2;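 active = inhibition above a cutoff: mean of compounds within the control limits plus 3 SD of those, cut at about 17% in these data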;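 note: 0% = plate median of compound wells and 100% = probe without SIAE protein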
# PAD4 confirm – confirmation of human PAD4 inhibitors; shares compounds with PAD4 inh; recombinant PAD4, RCA probe fluorescence polarization; inhibition, % at 6.36 µM; actives 28% (n = 1,200);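 active = mean inhibition across replicates above the hit cutoff set by the earlier primary screen, cut at about 15% in these data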;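 note: inhibitors block active-site labeling by the probe so polarization falls; 0% = PAD4 with probe and DMSO and 100% = probe without PAD4 enzyme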
# HTRA1 inh conf – confirmation of human HTRA1 inhibitors | shares compounds with HTRA1 inhibitor | recombinant HTRA1, FP-rhodamine activity-based probe, fluorescence polarization | inhibition, % at 5.96 µM | actives 66% (n = 1,600);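 active = mean inhibition over three repeats above a set limit taken from the earlier primary screen, cut at about 37% in these data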;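 note: 0% = HTRA1 with DMSO and 100% = wells lacking HTRA1; inhibitors block probe binding so polarization drops and inhibition rises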
# BSA probe FL – counter-screen for TCR-CD3 interaction inhibitors: BSA probe; shares compounds with TCR CD3 inh; TAMRA-labeled BSA probe fluorescence counterscreen; inhibition, % at 9.4 µM; actives 10% (n = 1,200); AID 652035; in the data active = inhibition above about 23%;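 note: 0% = buffer low control and 100% = reference high control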
# TCR-CD3 inh conf – TCR-CD3 interaction inhibition, confirmation; shares compounds with TCR CD3 inh; TAMRA-labeled TCR probe fluorescence binding assay; inhibition, % at 9.4 µM; actives 48% (n = 1,200); AID 652036
# mABHD4 conf – confirmation of mouse ABHD4 inhibitors. shares compounds with mABHD4 FP. purified mABHD4, FP-Rh probe fluorescence polarization. inhibition, % at 8.92 µM. actives 55% (n = 1,800). AID 720658;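 active = mean inhibition across replicates above the hit cutoff set in the primary screen, cut at about 30% in these data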;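 note: 0% = wild-type ABHD4 with DMSO and 100% = catalytically dead S159A mutant with DMSO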
# TDP2 inh conf – human TDP2 inhibition, confirmation. shares compounds with TDP2 absorb. recombinant human TDP2, absorbance read-out. inhibition, % at 12.8 µM. actives 22% (n = 1,100); in the data active = inhibition above about 25%;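 note: 0% = vehicle with enzyme and 100% = no enzyme buffer only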
# SIAE confirm – human SIAE inhibition, confirmation. shares compounds with SIAE primary. SIAE FP-Rh activity-based probe, fluorescence polarization. inhibition, % at 9.66 µM. actives 13% (n = 2,300);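 active = mean inhibition of the replicates above the hit cutoff set in the primary screen, cut at about 17% in these data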;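 note: 0% = SIAE with DMSO and probe and 100% = probe without SIAE; inhibitors lower polarization as more probe stays unbound to SIAE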
# An asterisk follows results filed as active; . = no result shown. Most compounds without a hit are left out; they make up all but 2% or so of the library. Cut-off read from the data, not from the text of the source, unless noted: active = inhibition above about 19%; inactive = the rest.
SMILES,mABHD4 FP,PAD4 inh,TDP2 absorb,TCR CD3 inh,HTRA1 inhibitor,SIAE primary,HTRA1 inh conf,others
CCCCn1c(=O)c(C(=O)Nc2ccccc2N)c(O)c2ccccc21,3,1,-1,-9,40*,-11,20,
O=S(=O)(c1ccc2ccccc2c1)N1Cc2cc(Br)ccc2-n2nncc2C1,3,.,0,-6,.,1,.,
Cc1ccc(-c2nc3ccc(C)cn3c2CC(=O)N(C)C)cc1,-1,17*,8,2,0,4,.,PAD4 confirm=10
Cn1ncnc2c(=O)n(C)c(=O)nc1-2,.,68*,.,.,24,.,.,PAD4 confirm=66*
CCN(CC)C(=O)c1ccc2c(c1)C1C(Cl)C(Sc3ccccc3[N+](=O)[O-])CC1C(C(=O)O)N2 (stereo not drawn),.,-1,.,.,78*,.,77*,
C=CCn1c(O)c(C(CC)=Nc2ccc3c(c2)CCC3)c(=O)[nH]c1=O,4,4,3,3,6,2,.,
CCOc1ccc(N2C(=O)/C(=C\c3cccs3)C(=O)NC2=S)cc1,-123,-8,10,-63,.,-37,.,
CCCCn1c(NS(=O)(=O)c2ccccc2)c(C(=O)OCC)c2nc3ccccc3nc21,6,63*,88*,-5,12,2,.,PAD4 confirm=-13;TDP2 inh conf=83*
Cc1cc(Br)cn2c(CC(=O)N3CCCCC3)c(-c3ccc(F)cc3)nc12,-1,.,2,1,.,0,.,
O=c1c2ccccc2nc(/C=C/c2ccccc2)n1-c1ccc(O)cc1,-12,1,-11,-3,-36,-14,.,
CCCCn1nnnc1C(CC)N1CCC2(CC1)C(=O)NCN2c1ccccc1 (stereo not drawn),1,.,5,5,.,-1,.,
CCCCCn1c(=O)c(C(=O)Nc2ccccc2N)c(O)c2ccccc21,2,-2,-7,5,10,1,.,
CN(C)[C@@H]1C(=O)C(C(N)=O)=C(O)[C@@]2(O)C(=O)C3=C(O)c4c(O)cccc4[C@@](C)(O)C3[C@H](O)C12 (stereo partly drawn),68*,-1,14,27*,43*,17,11,BSA probe FL=-2;TCR-CD3 inh conf=11;mABHD4 conf=22
O=C(O)c1ccc2c(c1)C1C(Cl)C(Sc3ccccc3[N+](=O)[O-])CC1C(c1cccc([N+](=O)[O-])c1)N2 (stereo not drawn),.,.,.,.,81*,.,.,
COc1ccccc1N,7,.,-7,3,.,-3,.,
CCCCCC[N+](=O)[O-],-2,-3,1,2,2,-1,.,
CN1CCc2cc3c(c4c2C1Cc1ccccc1-4)OCO3 (stereo not drawn),46*,58*,23,7,68*,24*,2,PAD4 confirm=-12;mABHD4 conf=50*;SIAE confirm=3
O=c1[nH]c2ccccc2n1C1CCN(C(c2ccccc2OC(F)(F)F)c2nnnn2-c2ccc3c(c2)OCCO3)CC1 (stereo not drawn),-23,.,2,-1,.,-10,.,
CCN(CC)C(=O)c1ccc2c(c1)C1C=CCC1C(C(=O)O)N2 (stereo not drawn),54*,.,8,24*,59*,17,55*,
N#CC1(c2ccccc2)CCN(C2CC(=O)N(c3ccc4c(c3)OCO4)C2=O)CC1 (stereo not drawn),0,-4,-5,10,0,2,.,
Cc1[nH]n(-c2ccccc2)c(=O)c1C(c1ccc([N+](=O)[O-])cc1)c1c(C)[nH]n(-c2ccccc2)c1=O,.,66*,.,.,22,.,.,PAD4 confirm=-18
CC1=NN(c2ccccc2)C(=O)C1/C=C1\C(=O)NC(=O)N(c2ccc(C)c(C)c2)C1=O (stereo not drawn),-1,9,-3,-8,1,6,.,
O=c1[nH]c(=S)n(C2CC2)c(O)c1/C=N/Nc1ccccc1,-14,-22,-9,-16,-4,-1,.,
O=c1cc(C(F)(F)F)c2cc3c4c(c2o1)CCCN4CCC3,29,35*,-2,9,-10,18*,.,PAD4 confirm=38*;SIAE confirm=10
Cc1ccccc1NC(=O)Cc1nc(COC(=O)Cc2ccccc2)cs1,16,47*,7,-8,-10,-2,.,PAD4 confirm=-8
SMILES,mABHD4 FP,PAD4 inh,TDP2 absorb,TCR CD3 inh,HTRA1 inhibitor,SIAE primary,HTRA1 inh conf,others
Cc1nc2ccccc2c(=O)n1/N=C/c1cc(Br)cc(Br)c1O,9,5,5,46*,36*,2,95*,BSA probe FL=-12;TCR-CD3 inh conf=47*
C=C1C(O)[C@@H]2O[C@]3(CC[C@H](/C=C/C(C)[C@@H]4CC(C)=CC5(O[C@H](C[C@@](C)(O)C(=O)O)CCC5O)O4)O3)CC[C@H]2O[C@@H]1C(O)CC(C)[C@H]1OC2(CCCCO2)CCC1C (stereo partly drawn),.,2,.,.,.,.,.,
C[n+]1c(-c2ccccc2)c2cc(N)ccc2c2ccc(N)cc21,75*,81*,58*,116*,97*,49*,123*,PAD4 confirm=74*;BSA probe FL=160*;TCR-CD3 inh conf=130*;mABHD4 conf=111*;TDP2 inh conf=20
Nc1c(C(=O)OCc2ccccc2)c2nc3ccccc3nc2n1Cc1cccs1,-59,25*,25*,5,-67,8,.,PAD4 confirm=-4;TDP2 inh conf=-3
CCC1(c2ccccc2)C(=O)N(C)C(=O)N(C)C1=O,3,0,-4,-11,-4,3,.,
O=C(N/N=C1/CN2CCC1CC2)c1cc2ccccc2cc1O,39*,-5,-1,9,55*,17*,12,mABHD4 conf=19
COc1ccc(-c2nc3ccc(Br)cn3c2CC(=O)N2CCCC2)cc1OC,3,.,1,6,.,10,.,
CCCCCCCCCCCCCCCC[N+](C)(C)C,32*,5,3,6,54*,5,78*,mABHD4 conf=55*
